≈ marks a conversion by molar mass, not a printed value. Where “and” joins values, the source holds several entries; their conditions need not be identical. Identical values can stand only once. Like-named read-outs stand apart in the source and are kept apart here.
How the values were obtained:
[1] = target: T1, AbDHODH (Acinetobacter baumannii, UniProt B7GZW7); assay: AbDHODH steady-state rate assay; format: biochemical
T1 sequence (B7GZW7 1-334): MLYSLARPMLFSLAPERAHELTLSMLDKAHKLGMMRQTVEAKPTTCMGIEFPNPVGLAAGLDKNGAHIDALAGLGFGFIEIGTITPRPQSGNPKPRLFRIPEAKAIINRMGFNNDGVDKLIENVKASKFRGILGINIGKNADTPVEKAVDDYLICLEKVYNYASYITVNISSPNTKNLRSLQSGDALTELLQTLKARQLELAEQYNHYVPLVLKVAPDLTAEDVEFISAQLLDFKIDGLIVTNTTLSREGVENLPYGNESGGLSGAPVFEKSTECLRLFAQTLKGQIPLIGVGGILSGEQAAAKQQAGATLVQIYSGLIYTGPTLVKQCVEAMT

[2] = target: T2, HsDHODH (Homo sapiens, UniProt Q02127); assay: biochemical
[3] = tested on: A. baumannii AB307-0294; assay: Antimicrobial susceptibility testing in MM; format: cell-based, Acinetobacter baumannii; conditions: for uracil rescue of growth: AB307, 0.2 mM uracil; for cidal or static activity by CFU vs initial inoculum: AB307 and HUMC1, DSM186 at >1 µg/mL, DSM161 at highest concentrations assessed; for EC50: Acinetobacter baumannii, AB3070294, 24 h, read-out: AB307 EC50
[4] = tested on: A. baumannii HUMC1 (CR-XDR); assay: Antimicrobial susceptibility testing in MM; format: cell-based, Acinetobacter baumannii; conditions: for EC50 / MIC: Acinetobacter baumannii, 24 h; for EC50: read-out: HUMC EC50
[5] = tested on: A. baumannii LAC-4 (MDR); assay: Antimicrobial susceptibility testing in MM; format: cell-based; conditions: Acinetobacter baumannii, 24 h; for EC50: read-out: LAC-4 EC50; for MIC: read-out: LAC-4 MIC
Method in brief: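 Overnight (18 h) cultures in minimal medium (MM) plus casamino acids were diluted 1:1,000 and titred on LB plates. Test compound (in DMSO) was added at various concentrations, giving about 5 × 10^5 CFU/mL final. Medium-only and DMSO wells served as controls. Plates were shaken at 37 °C for 24 h, reading Å600 every 15 min. […] There were 2–4 technical replicates per concentration, and results are mean ± SEM of multiple independent studies.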

[6] = tested on: A. baumannii AB307; assay: Time-kill assay; format: cell-based, Acinetobacter baumannii; conditions: DSM186 1 µg/mL, DSM161 17.5 µg/mL, meropenem 1 µg/mL
Method in brief: (§1)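 Time-kill assays were run in pyrimidine-deficient MM at a fixed compound concentration: 1 µg/mL (2.9 µM) or 17.5 µg/mL (50 µM). Untreated and meropenem 1 µg/mL (2.6 µM) comparators were included. CFU was enumerated over time against the starting inoculum. Data are mean ± SEM of 2–4 independent studies, each with 2–5 technical replicates.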

[7] = tested on: A. baumannii HUMC1; assay: Time-kill assay; format: cell-based, Acinetobacter baumannii; conditions: DSM186 1 µg/mL, meropenem 1 µg/mL
Method in brief: as §1

[8] = tested on: A. baumannii AB307ΔpyrD; assay: Time-kill assay; format: cell-based, Acinetobacter baumannii; conditions: pyrimidine-deficient medium
[9] = tested on: A. baumannii AB307; assay: Efflux and permeability assay; format: cell-based, Acinetobacter baumannii; conditions: DSM186 0.015 µg/mL
[10] = tested on: A. baumannii strains; assay: DSM186 on a panel of A. baumannii strains; format: cell-based, Acinetobacter baumannii; conditions: for MIC: Acinetobacter baumannii
[11] = Microsomal stability; format: in vitro ADME; conditions: human liver microsomes
[12] = Microsomal stability; format: in vitro ADME; conditions: mouse microsomes
[13] = tested on: A. baumannii AB307-0294 isolates; assay: Susceptibility of AB307-0294 isolates recovered from DSM161-treated mice; format: cell-based, Acinetobacter baumannii; conditions: eight independent colonies of AB307 from three animals
Method in brief: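 Neutropenic BALB/c mice were infected in the thigh with AB307 and given test compound orally at 100 mg/kg at 0 and 12 h. Eight independent colonies were recovered from three sites in three animals and retested. MIC was determined by CFU at 24 h in MM, defined as growth within ± ½ log of the starting inoculum.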

[14] = target: T2, HsDHODH; conditions: read-out: HsDHODH IC50; previously reported; ref [25], [27]; cited from earlier work
[15] = read-out: MIC as measured by CFU

T2 sequence (Q02127 whole entry): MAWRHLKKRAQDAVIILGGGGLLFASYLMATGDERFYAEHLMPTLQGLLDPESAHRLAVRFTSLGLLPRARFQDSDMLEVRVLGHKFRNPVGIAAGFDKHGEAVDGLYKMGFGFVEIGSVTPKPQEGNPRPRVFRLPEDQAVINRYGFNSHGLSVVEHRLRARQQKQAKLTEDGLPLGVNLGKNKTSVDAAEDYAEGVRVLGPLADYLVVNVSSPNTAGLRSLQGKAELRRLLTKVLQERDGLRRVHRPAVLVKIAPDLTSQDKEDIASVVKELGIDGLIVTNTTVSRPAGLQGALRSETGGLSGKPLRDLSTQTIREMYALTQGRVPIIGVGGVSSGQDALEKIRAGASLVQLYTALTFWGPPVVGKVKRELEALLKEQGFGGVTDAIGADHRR

Row | Compound | IC50 [1] [nM] | uracil rescue of growth [3] | EC50 [3] [nM] | EC50 [4] [nM] | MIC ([4]; read-out: HUMC MIC) | EC50 [5] [nM] | MIC [5] | time-kill: CFU over time vs starting inoculum [6] | also measured
1 | Cc1cc(Nc2ccc(S(F)(F)(F)(F)F)cc2)n2ccnc2n1 [DSM186] | 28 ± 3.8 | rescued by the addition of uracil | 53 ± 8.2 | 170 ± 3.3 | 0.78 µM and 0.27 µg/mL | 170 ± 33 | 1.3 µM and 0.45 µg/mL | decreased below the starting inoculum | IC50 [2]: > 100000 nM; cidal or static activity by CFU vs initial inoculum [3]: cidal activity; MIC [4, 15]: 1.6 µM and 0.55 µg/mL; uracil rescue of growth ([4]; HUMC1, 0.2 mM uracil): rescued by the addition of uracil; time-kill: CFU over time vs starting inoculum [7]: decreased below the starting inoculum; time-kill: killing of DHODH deletion mutant [8]: neither DSM186 nor DSM161 caused increased killing; effect of combination of PAβN and PMBN on activity [9]: less active than PMBN alone; effect of efflux inhibitor PAβN on activity ([9]; PAβN 70 µg/mL): somewhat increased the activity; effect of permeability-increasing agent PMBN on activity ([9]; PMBN 64 µg/mL): somewhat increased the activity; concentration inhibiting growth by CFU ([10]; 17/23 strains, relative to starting inoculum (± ½ log) at 24 h): 1 µg/mL and 2.9 µM; activity across strains tested ([10]; 30 strains including 12 CR-XDR isolates): active against all the 30 strains tested; MIC ([10]; read-out: MIC assessed by Å600): 0.11 to 1.09 µg/mL (≈ 0.314 to 3.11 µM); MIC ([10]; read-out: minimal inhibitory concentration): ≤ 1 µg/mL; concentration inhibiting growth by CFU ([10]; remaining six strains): 2 µg/mL and 5.8 µM; metabolic stability [11]: metabolically stable; metabolic stability [12]: less stable
2 | Cc1cc(Nc2ccc(S(F)(F)(F)(F)F)cc2)n2nc(C(C)(F)F)nc2n1 [DSM265] | 590 ± 160 | uracil rescue was also demonstrated | 2700 ± 210 | – | – | – | – | – | –
3 | Cc1cc(Nc2ccc(S(F)(F)(F)(F)F)cc2)n2ncnc2n1 [DSM161] | 300 ± 110 | uracil rescue was also demonstrated | 1400 ± 300 | 8400 ± 850 | 25 µM and 8.8 µg/mL | 4400 ± 470 | 25 µM and 8.8 µg/mL | decreased below the starting inoculum | cidal or static activity by CFU vs initial inoculum [3]: bacteriostatic; fold MIC by CFU higher than MIC by absorbance assay ([3]; both strains (AB307, HUMC1)): 10 fold; MIC [4, 15]: 50 µM and 17.5 µg/mL; fold difference in potency, drug-resistant strains vs drug-sensitive AB307 ([4]; HUMC1 and LAC-4 vs AB307): 3–6 fold; time-kill: killing of DHODH deletion mutant [8]: neither DSM186 nor DSM161 caused increased killing; change in MIC (by CFU) of colonies recovered from treated animals [13]: no change in MIC; IC50 [14]: > 100000 nM
4 | Cc1cc(Nc2ccc3c(c2)CCCC3)n2ccnc2n1 [DSM187] | 170 | – | – | – | – | – | – | – | –
5 | C[C@@H](O)[C@H]1C(=O)N2C(C(=O)O)=C(S[C@@H]3CN[C@H](C(=O)N(C)C)C3)[C@H](C)[C@H]12 [meropenem, reference compound] | – | – | – | – | – | – | – | decreased below the starting inoculum | –
6 | Cc1cc(Nc2ccc(C(F)(F)F)c(F)c2)n2ncnc2n1 [DSM125] | 910 ± 70 | – | 9600 | 34000 | 51 µM and 16 µg/mL | – | – | – | IC50 [14]: > 100000 nM
7 | Cc1cc(Nc2ccc(C(F)(F)F)cc2)c2ccccc2n1 [DSM250] | 85 ± 15 | uracil rescue was also demonstrated | 380 ± 140 | – | – | 1600 | 12.5 µM and 3.8 µg/mL | – | IC50 [2]: > 100000 nM; concentrations showing some off-target activity ([3]; AB307, uracil rescue study): above 10 µM
